Data on 97 compounds can be found in PubChem BioAssay AID504383 (The Scripps Research Institute Molecular Screening Center, 2011).

The whole screen tested about 2,500 compounds, of which about 1,200 (48%) were called active. The set was probably picked from earlier hits. Some of the results follow. Unmarked numbers belong to inactive results.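 The calls were made as follows: active = mean activation above the low control average plus 3 SD, as set in the primary screen (cut at about 12% in these data); inactive = the rest.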

This assay addresses Troponin I, cardiac muscle (Homo sapiens) + Troponin T, cardiac muscle (Homo sapiens) + Troponin C, slow skeletal and cardiac muscles (Homo sapiens) (UniProt P19429+P45379+P63316). Put plainly: cardiac RTF calcium sensitivity activators, confirmation, biochemical, IANBD-TnC fluorescence, triplicate (AID 504383).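 Also: 0% = DMSO at 0.472 mM calcium and 100% = DMSO at 2.9 mM calcium.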 The conditions noted are these: IANBD-labeled cardiac RTF, Ca2+ sensitivity fluorescence; at 7.2 µM; active compounds read high; scaled from EC20 to saturating calcium; tested at EC20 calcium, 0.472 mM. The method, boiled down: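 Test system: labelled regulated thin filament protein complex. Dosing: single nominal compound dose of 7.2 µM. Benchmarks: EC20 and EC100 calcium wells. Read-out basis: fluorescence gain scaled between EC20 and EC100 calcium controls. Probe or stimulus: submaximal calcium at 0.472 mM (EC20). Technique: fluorescence. Times: 15 min compound exposure, 25 °C.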
Take `CC(=O)c1nnn(-c2nc(N3CCCC3)nc(N(c3ccccc3)c3ccccc3)n2)c1C`: the activation is 5.27%. Consider `COCCN1C(=O)/C(=C/c2ccc(N3CCCC3)cc2C)SC1=S`, for which the activation is 0.91%. Take `CC(C(=O)NNS(=O)(=O)c1cccc(C(F)(F)F)c1)n1nnc(N2CCOCC2)n1` (configuration not stated): the activation is 5.72%.

Take `Cc1ccsc1C1NC(=O)c2c(sc3c2CCN(C)C3)N1` (configuration not stated): the activation is 63.1% (active). In the case of `CCOC(=O)c1c(C)[nH]c(C2=NNC(=NC(C)COC)SC2)c1C` (configuration not stated) it was 81% (active); in that of `N#Cc1cc(C(=O)c2cc(F)ccc2O)cn(-c2nccs2)c1=O`, 9.61%; in that of `Nc1nc(NCc2ccco2)nc(N2CCCCCC2)c1[N+](=O)[O-]`, 6.31%. With `CCc1ccc2c(COC(=O)CNS(=O)(=O)c3ccc(NC(C)=O)cc3)cc(=O)oc2c1`, the activation was 34.8% (active).

Take `CCN(CC)C(=O)C(=O)c1c(-c2ccccc2)[nH]c2ccccc12`: the activation was 20.5% (active). For `O=C1NCCCCC1NS(=O)(=O)c1cccc(C(F)(F)F)c1` (configuration not stated), the activation was 7.86%. Under `O=C(COC(=O)C1(c2ccc(F)cc2)CCCC1)N1CCN(C(=O)c2ccco2)CC1` stands 3.96%; under `Cc1nn(C)c(NC(=O)c2ccccc2Cl)c1Cl`, 59.1% (active); under `O=C(c1ccccc1)[C@@H]1[C@@H]2C(=O)N(c3ccc(F)cc3)C(=O)[C@@H]2C2CCCN21` (some centres not stated), 22.7% (active). Under `CCOc1cc(/C=C2\N=C(SC(C)C(N)=O)N(c3ccc(OC(F)F)cc3)C2=O)ccc1O` (configuration not stated) stands 32.1% (active); under `OCCN=C1CCCc2c1[nH]c1ccc(Cl)cc21`, 10.9%; under `CC(C)C(=O)COc1c2occc2cc2ccc(=O)oc12`, 1.65%.

Turning to `O=C(NCc1ccccc1)c1ccc(N2CCC3(CC2)CC(c2ccccc2)=NO3)c([N+](=O)[O-])c1`, the activation was 5.88%.

With `COc1ccc(-n2c(C)cc(/C=C3\SC(=S)N(Cc4ccco4)C3=O)c2C)cc1`, the activation was 239% (active). As to `CC1CCN(c2oc(-c3ccccc3F)nc2C#N)CC1`, the activation was 10.8%. Under `CCc1ccc(/C=C2\Oc3c(ccc(O)c3CN3CCN(C)CC3)C2=O)cc1` stands 8.07%; under `COC(=O)C1=COC(C)C2CN3CCc4c([nH]c5ccccc45)C3CC12` (configuration not stated), 12.5% (active); under `COc1ccccc1Nc1nc(N2CCOCC2)nc(N2CCOCC2)n1`, 7.77%. Under `N#Cc1ccccc1OCC(=O)OCC(=O)c1ccc2c(c1)NC(=O)CO2` stands 21.9% (active); under `COc1ccccc1NS(=O)(=O)c1ccccc1C#N`, 3.34%.

In the case of `CN(CC(=O)Nc1ccccc1Cl)C(=O)c1cc(=O)[nH]c2ccccc12`, the activation was 49.3% (active). Under `CCOc1ccccc1C1C(C#N)=C(N)SC(N)=C1C#N` stands 5.25%; under `Cc1cc(C)c(C(N)=O)c(Nc2ccc(F)cc2)n1`, 1.65%. Under `CCN1C(=O)/C(=C/c2ccc(N3CCCC3)cc2)NC1=S` stands 7.36%.

`O=C(Cn1cnc2c(cnn2-c2ccccc2)c1=O)Nc1ccc(S(=O)(=O)N2CCOCC2)cc1`: the activation was 31% (active). Turning to `Cc1cc(N2CCCC2)ccc1/C=C1\NC(=S)N(C)C1=O`, the activation is 11.3%. In the case of `COc1ccc2noc3c2c1C(=O)c1ccccc1-3` it was 3.9%; in that of `CCn1c(C)c(CCC(=O)O)c(=O)n2nc(-c3ccccc3OC)cc12`, 11.7% (active); in that of `O=C(NCC1CCCO1)c1ccc2c(c1)C(=O)N(c1cccc([N+](=O)[O-])c1)C2=O` (configuration not stated), 31.3% (active). Under `CC(C)/C=C1\CC/C(=C\c2ccc(N(C)C)cc2)C1=O` stands 5.2%; under `Cc1ccc(C(C(=O)NC2CCCC2)N(C(=O)Cc2cccs2)c2cccc(C)c2C)o1` (configuration not stated), 7.72%; under `Cc1cccc(NC(=O)Cn2cnc3ccc(S(=O)(=O)N4CCC(C)CC4)cc3c2=O)n1`, 8.56%. In the case of `CCOc1ccc(Nc2nc(N)c([N+](=O)[O-])c(NCc3ccccc3)n2)cc1` it was 7.49%; in that of `CCOc1ccc(CCNC(=O)C2CCCN(S(=O)(=O)N3CCOCC3)C2)cc1OCC` (configuration not stated), 15.7% (active).

On to `CS(=O)(=O)Nc1nc2n(n1)C(c1ccccc1)C=C(c1ccc(Br)cc1)N2` (configuration not stated), for which the activation was 35.8% (active). Under `O=C(CC1SC(N2CCCCC2)=NC1=O)Nc1ccc(C(=O)NCc2ccccc2)cc1` (configuration not stated) stands 9.91%; under `COc1ccc(C2c3ccc(O)cc3Oc3ncn(CCN4CCOCC4)c(=N)c32)cc1OC` (configuration not stated), 23% (active). In the case of `CCc1ccc[n+](-c2[nH]c(=O)sc2/C=N/NC([S-])=Nc2ccccc2)c1` it was 49.2% (active); in that of `CCOc1ccc(-c2ncncc2-c2ccccc2OC)c(O)c1`, 5.97%; in that of `COc1ccc(/C=C/C=C2\N=C(SC)SC2=O)cc1`, 6.95%. Consider `CC(=O)c1cc2c(cc1N/C(=N/S(=O)(=O)c1ccc(Br)cc1)c1ccccc1)OCO2`, for which the activation was 5.61%. Under `Cc1c(N2C(=O)/C(=C\c3ccc(N(C)C)cc3)N(C)C2=S)c(=O)n(-c2ccccc2)n1C` stands 6.77%; under `COC(=O)c1ccc(Oc2c(F)c(F)nc(N3CCOCC3)c2F)cc1`, 5.29%. In the case of `O=C(O)c1cccc(-c2ccc(/C=N/Nc3ccc([N+](=O)[O-])cc3)o2)c1` it was 12.7% (active); in that of `Fc1ccc(CN2CC[C@H]3C=CCc4cccc(c43)C2)cc1`, 144% (active). Under `COc1ccc(/C=C2\Oc3cc(OCC(=O)N4CCC(C(=O)O)CC4)ccc3C2=O)c(OC)c1` stands 249% (active); under `COc1cccc2c1OC1(C)CC2NC(=O)N1Cc1ccccc1` (configuration not stated), 10.4%; under `CCOC(=O)/C(C#N)=C/c1ccc(N2CCN(Cc3ccccc3)CC2)cc1`, 285% (active). In the case of `C=CCOc1ccccc1CNc1cccc(F)c1`, the activation was 7.46%. Under `CCOc1ccc(N=C2NC(=O)S/C2=C\c2ccc(N(C)C)cc2)cc1` stands 5340% (active). Under `c1ccc(Nc2nc3ccccc3n3cnnc23)cc1` stands 10.4%; under `FC(F)(F)c1ccc(-c2nc(=S)[nH][nH]2)cc1`, 8.3%; under `COc1ccc(-c2cc(C3CC3)nc(SCC(=O)c3cccs3)c2C#N)cc1`, 8.22%. Under `CCOc1ccc(C(=O)NCC(=O)Nc2ncccc2C)cc1OCC` stands 16.6% (active).

Consider `COc1cc(/C=C2\CC/C(=C\c3ccc(OCCO)c(OC)c3)C2=O)ccc1OCCO`, for which the activation is 7.54%. In the case of `C=CCOc1ccn(C)c(=O)n1` it was 12.1% (active); in that of `O=C(Nc1nc(-c2nc3ccccc3s2)cs1)C1COc2ccccc2O1` (configuration not stated), 43.4% (active); in that of `COc1cc2c3nnc(-c4ccc(F)cc4)c-3cn(Cc3cccc(C)c3)c2cc1OC`, 11.1%. In the case of `CC(C)CC[n+]1ccccc1/C=C/c1ccc(N(C)C)cc1` it was 7%.

In the case of `Oc1ccc2ccccc2c1C=NCc1cn2ccsc2n1`, the activation is 3.76%. With `COc1cc(/C=C2\N=C3CCCCCN3C2=O)ccc1O`, the activation was 4.57%. Under `COc1ccc(C(=O)c2ccsc2N)cc1` stands 22% (active); under `COCCOC(=O)c1sc(=S)n(CCOC)c1N`, 7.49%; under `OCCNCc1cccc(OCc2ccc(Cl)cc2)c1`, 173% (active). In the case of `COCCNC(=O)C(c1ccc(C)o1)N(Cc1ccc(F)cc1)C(=O)Cn1nnc2ccccc21` (configuration not stated) it was 4.47%. Under `Cc1c(Cl)c([N+](=O)[O-])nn1CC(=O)N1CCN(C23CC4CC(CC(C4)C2)C3)CC1` stands 12% (active); under `CN(C)c1ccc(/C=C/c2ccc3ccccc3n2)cc1`, 14.9% (active).

With `Cn1c(NC(=O)C[n+]2cc(-c3ccc(Cl)cc3)n3c2CCC3)cc(=O)n(C)c1=O`, the activation was 5.8%. Take `O=C1N(c2ccc(Cl)cc2)C(c2ccccc2)N2CCCN12` (configuration not stated): the activation is 5.52%. In the case of `N#Cc1cc(C(=O)c2ccccc2O)cn(-c2nccs2)c1=O` it was 45.5% (active); in that of `Cc1cc2nc(/C(C#N)=C\c3ccc(-c4ccccc4C(=O)O)o3)[nH]c2cc1C`, 14.2% (active); in that of `Cc1c(Br)c(C(=O)N2CCc3ccccc32)nn1C`, 3.1%. Under `CC1=C(C(=O)OCCCCCl)C(c2cc3c(cc2Br)OCO3)NC(=O)N1` (configuration not stated) stands 7.44%; under `Cc1cc(C)c(NC(=S)N(C)C)c(C)c1`, 42.1% (active); under `Cc1ccc(C)c(C(=O)CSc2n[nH]c(C(C)C)n2)c1`, 128% (active).

`COc1ccc(N=C2NC(=O)S/C2=C\c2ccc(N(C)C)cc2)cc1`: the activation was 54.9% (active).

For `CCNc1cccc2c1C(=O)N(C)C2=O`, the activation was 1.44%. Under `CC1CC1c1ccc(/C=C(\C#N)C(=O)Nc2ccc(Cl)cc2Cl)o1` (configuration not stated) stands 19.9% (active); under `COc1ccc(/C=C/C(=O)c2nc3ccccc3n2CC(=O)c2ccc(OC)cc2)cc1`, -1.84%. In the case of `Nc1nnnn1/N=C/c1cc(Cl)cc(Cl)c1O` it was 11%. Under `N#C/C(=C(/O)COC(=O)COc1ccc(Cl)cc1)c1nc2ccccc2[nH]1` stands 13.2% (active).

For the compound `C[C@H](CO)N1C[C@H](C)[C@@H](CN(C)C(=O)Nc2ccccc2)Oc2ccc(NC(=O)Nc3ccc4c(c3)OCO4)cc2C1=O`, the activation was 9.67%.

Turning to `CC1=CC(=C(C#N)c2nc3ccccc3s2)C=C(C)N1c1ccc(F)cc1`, the activation is 74.2% (active). Under `CC(C)(C)NCc1cc(Cl)ccc1OCc1cccs1` stands 47% (active); under `CCCCN=C1N/C(=C\c2ccco2)C(=O)N1c1ccccc1`, 370% (active). In the case of `Cc1occc1C(=O)Nc1cccc([N+](=O)[O-])c1` it was 30.8% (active). Under `CCOC(=O)c1c(NC(=S)N2CCN(C)CC2)sc2c1CCN(C(=O)OCC)C2` stands 7.96%. Turning to `COC(=O)C1=COC(C)C2CN3CCc4c([nH]c5cc(OC)c(OC)cc45)C3CC12` (configuration not stated), the activation is 15.2% (active). In the case of `CC(C)(C)c1ccc(C(=O)Nc2cccc3ncccc23)cc1` it was 10.2%; in that of `COc1ccc(/C(O)=C2\C(=O)C(=O)N(Cc3ccco3)C2c2cc(OC)ccc2OC)cc1` (configuration not stated), 10.9%. In the case of `Cc1ccccc1Cn1cccc1/C=C1/C(=N)N2C=CSC2=NC1=O` it was 14.6% (active). In the case of `CC(=O)c1cccc(-n2c(CCC(=O)O)ccc2-c2ccccc2)c1` it was 7.99%. Turning to `CCOc1ccc(N(C(=O)CNC(=O)c2ccco2)C(C(=O)NC2CCCC2)c2ccncc2)cc1` (configuration not stated), the activation was 9.24%.
